What was measured:
[1] = Dissociation constant for a single binding site
Procedure, shortened: (§1)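 Bovine serum albumin (10 mg/mL) was pre-equilibrated with ~5 mCi tritiated water in 1 M GdnCl, 0.1 M NaH2PO4 pH 8.5 for ≥18 h at room temperature. Exchange-out ran with compound present. Aliquots were taken at timed intervals over ≥6 h, precipitated in ice-cold 10% TCA, filtered, and counted by scintillation. PFR came from the last 3–5 shared hydrogens. KD was derived from PFr = 1 + ([compound]/KD)^n.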

Albumin = Albumin (Homo sapiens, UniProt P02768); test: Inhibitory concentration bound to tryptophan containing region of Serum albumin in fluorescence quenching
Procedure, shortened: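 Increasing compound concentrations were added from stock buffer solutions to ~2 µM human serum albumin, which has a single Trp-214. The cuvette was kept air-free. Excitation was 295 nm with emission scanning at room temperature. Fluorescence maxima were corrected for inner-filter effects, and EC50 and Hill slope were derived.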

[2] = Effective concentration for tadpole immobility (less potent); assay type: functional, frog
Procedure, shortened: (§2)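 Tadpoles were exposed to compound in pond water and scored for loss of righting reflex over 5 min. They were then moved to fresh pond water and watched for recovery, intermittently for 3 h. EC50 values are estimates within 2-fold.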

[3] = Dissociation constant for a single binding site at 5 mM concentration; procedure, shortened: as §1
[4] = (§3) Effective concentration to potentiate GABA responses; assay type: functional
Procedure, shortened: (§4)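 Stage V–VI Xenopus oocytes were defolliculated with collagenase and injected with 1–2 ng of each subunit cRNA in a 1:1 ratio. They were kept in ND96 with 50 µg/mL gentamicin at 18 °C for 3–5 days. Voltage-clamp recording was done under continuous ND96 superfusion (pH 7.5).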

[5] = Effective concentration for rapid onset of reversible immobility (tadpole) at about 0.1 mM; assay type: functional, frog; procedure, shortened: as §2
[6] = Effective concentration for tadpole immobility after 5 min (slow recovery); assay type: functional, frog; settings: Amphibia, read-out: ED50 (the source's name); procedure, shortened: as §2
[7] = as §3; assay type: functional; procedure, shortened: as §4; remark: listed apart in the source

Chain of Albumin (P02768 whole entry): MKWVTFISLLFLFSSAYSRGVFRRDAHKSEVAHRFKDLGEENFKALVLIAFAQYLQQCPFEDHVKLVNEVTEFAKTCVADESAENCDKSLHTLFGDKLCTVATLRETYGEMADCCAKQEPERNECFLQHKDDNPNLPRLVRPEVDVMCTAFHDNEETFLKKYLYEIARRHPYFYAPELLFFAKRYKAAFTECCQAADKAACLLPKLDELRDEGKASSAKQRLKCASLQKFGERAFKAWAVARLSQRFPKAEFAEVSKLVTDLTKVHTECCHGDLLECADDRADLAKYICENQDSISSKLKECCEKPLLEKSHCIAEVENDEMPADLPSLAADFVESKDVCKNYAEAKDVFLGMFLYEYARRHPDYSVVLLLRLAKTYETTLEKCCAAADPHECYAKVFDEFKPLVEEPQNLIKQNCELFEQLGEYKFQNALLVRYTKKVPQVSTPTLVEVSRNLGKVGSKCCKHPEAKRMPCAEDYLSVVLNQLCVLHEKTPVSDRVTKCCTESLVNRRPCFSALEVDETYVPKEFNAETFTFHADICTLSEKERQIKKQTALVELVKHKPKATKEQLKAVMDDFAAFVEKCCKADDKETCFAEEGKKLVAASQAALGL

Row | SMILES | Kd [1] | IC50 (Albumin) | EC50 [2] | Kd [3] | EC50 [4] | EC50 [5] | EC50 [6] | ED50 [7]
1 | FC(F)(F)C1(Br)N=N1 | 5600 µM | 400 µM |  |  |  |  |  | 
2 | FC(Cl)C(F)(F)C1(F)N=N1 (configuration not stated) | 4800 µM | 2200 µM | 2500 µM |  |  |  |  | 
3 | [N-]=[N+]=CC(F)(F)F |  | 1200 µM |  | 1300 µM |  |  |  | 
4 | FC(F)(F)C(Cl)Br (configuration not stated) [HALOTHANE] | 900 µM | 2900 µM |  |  |  |  |  | 
5 | FC(F)(C(Cl)Br)C1N=N1 (configuration not stated) | 200 µM | 800 µM |  |  | 50 µM | 100 µM |  | 
6 | FC(Cl)C(F)(F)C1(Br)N=N1 (configuration not stated) | 600 µM | 700 µM |  |  |  |  | 300 µM | 80 µM
